Laboratory results taken from ChEMBL document CHEMBL1781977, “Design and synthesis of 3,5-diarylisoxazole derivatives as novel class of anti-hyperglycemic and lipid lowering agents” (Bioorg Med Chem, 2009).
Activity calls are given as the source filed them. No cut-off for these calls is given here.

Legend:
Rattus norvegicus [1] = assay: Antihyperglycemic activity against sucrose challenged streptozotocin-induced diabetic Sprague-Dawley albino rat assessed as reduction in blood glucose level at 100 mg/kg, po administered 30 mins before sucrose challenge measured after 24 hrs; assay type: functional
In short: (§1)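 Male Sprague Dawley rats, 160 ± 20 g, fasted overnight, given streptozotocin 60 mg/kg ip in 100 mM citrate pH 4.5. Rats with glucose 144–270 mg/dl at 48 h count as diabetic, 5–6 per group. Dosed 100 mg/kg orally in 1.0% gum acacia. Sucrose 2.5 g/kg given 30 min later. Glucose read at 30–300 min and 24 h. Non-responders excluded.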

Mus musculus = organism: Mus musculus; assay: Antihyperglycemic activity in C57BL/Ks db/db mouse assessed as reduction in blood glucose level measured after 3 days relative to control; assay type: functional
Rattus norvegicus [2] = assay: Antihyperglycemic activity in Charles Foster/Wistar albino rat assessed as reduction in blood glucose level at 100 mg/kg, po administered 30 mins before sucrose challenge; assay type: functional
In short: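 Male Charles Foster/Wistar rats, 160 ± 20 g, fasted 16 h; animals with glucose 60–80 mg/dl used, 5–6 per group. Given 100 mg/kg orally as suspension in 1.0% gum acacia (controls vehicle alone). Sucrose 10.0 g/kg orally 30 min later. Glucometer readings at 30, 60, 90, 120 min. Percent activity derived from AUC of treated versus control groups.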

Rattus norvegicus [3] = assay: Antihyperglycemic activity against sucrose challenged streptozotocin-induced diabetic Sprague-Dawley albino rat assessed as reduction in blood glucose level at 100 mg/kg, po administered 30 mins before sucrose challenge measured after 5 hrs; assay type: functional; in short: as §1
[4] = biological target: T1, Tyrosine-protein phosphatase non-receptor type 1 (Homo sapiens, UniProt P18031); assay: Inhibition of protein tyrosine phosphatase-1B at 10 uM incubated for 10 mins using pNPP substrate in presence of 0.01% Triton X-100 by modified Goldstein method
T1 sequence (P18031 whole entry): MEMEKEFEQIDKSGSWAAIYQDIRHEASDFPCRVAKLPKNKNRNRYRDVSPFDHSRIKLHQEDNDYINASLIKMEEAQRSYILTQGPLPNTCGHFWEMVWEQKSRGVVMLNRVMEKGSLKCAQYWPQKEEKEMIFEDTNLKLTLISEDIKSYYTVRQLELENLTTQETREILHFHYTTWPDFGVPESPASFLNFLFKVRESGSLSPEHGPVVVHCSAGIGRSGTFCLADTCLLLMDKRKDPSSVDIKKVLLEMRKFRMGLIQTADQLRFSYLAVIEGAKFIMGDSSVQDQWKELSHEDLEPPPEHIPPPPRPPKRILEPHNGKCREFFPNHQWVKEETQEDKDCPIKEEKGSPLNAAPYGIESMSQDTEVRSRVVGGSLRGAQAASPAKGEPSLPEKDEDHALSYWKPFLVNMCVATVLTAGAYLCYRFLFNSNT
In short: (§2)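 PTP-1B: compound preincubated 10 min with enzyme, with or without 0.01% Triton X-100. Then 10 mM pNPP in 50 mM HEPES pH 7.0 with 1 mM DTT and 2 mM EDTA, 30 min at 37 °C. Stopped with 0.1 N NaOH; absorbance read at 410 nm. p-Nitrophenolate calculated using ε 1.78 × 10⁴ M⁻¹cm⁻¹. Sodium orthovanadate used as reference.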

[5] = biological target: T2, Tyrosine-protein phosphatase non-receptor type 1 (Homo sapiens) (UniProt P18031); assay: Inhibition of protein tyrosine phosphatase-1B at 10 uM incubated for 10 mins using pNPP substrate by modified Goldstein method; design: Activity: scale not given: the % may be the effect or the level left; in short: as §2
T2 sequence (whole entry): T1 sequence (P18031 whole entry)

[6] = biological target: T1, Tyrosine-protein phosphatase non-receptor type 1; assay: Inhibition of protein tyrosine phosphatase-1B at 10 uM incubated for 10 mins using pNPP substrate in absence of Triton X-100 by modified Goldstein method; in short: as §2
[7] = biological target: Dipeptidyl peptidase 4 (Homo sapiens) (UniProt P27487); assay: Inhibition of DPP4 assessed as rate of substrate cleavage using Gly-Pro-AMC substrate by spectrofluorometry
Dipeptidyl peptidase 4 (Homo sapiens), sequence (P27487 whole entry, looked up): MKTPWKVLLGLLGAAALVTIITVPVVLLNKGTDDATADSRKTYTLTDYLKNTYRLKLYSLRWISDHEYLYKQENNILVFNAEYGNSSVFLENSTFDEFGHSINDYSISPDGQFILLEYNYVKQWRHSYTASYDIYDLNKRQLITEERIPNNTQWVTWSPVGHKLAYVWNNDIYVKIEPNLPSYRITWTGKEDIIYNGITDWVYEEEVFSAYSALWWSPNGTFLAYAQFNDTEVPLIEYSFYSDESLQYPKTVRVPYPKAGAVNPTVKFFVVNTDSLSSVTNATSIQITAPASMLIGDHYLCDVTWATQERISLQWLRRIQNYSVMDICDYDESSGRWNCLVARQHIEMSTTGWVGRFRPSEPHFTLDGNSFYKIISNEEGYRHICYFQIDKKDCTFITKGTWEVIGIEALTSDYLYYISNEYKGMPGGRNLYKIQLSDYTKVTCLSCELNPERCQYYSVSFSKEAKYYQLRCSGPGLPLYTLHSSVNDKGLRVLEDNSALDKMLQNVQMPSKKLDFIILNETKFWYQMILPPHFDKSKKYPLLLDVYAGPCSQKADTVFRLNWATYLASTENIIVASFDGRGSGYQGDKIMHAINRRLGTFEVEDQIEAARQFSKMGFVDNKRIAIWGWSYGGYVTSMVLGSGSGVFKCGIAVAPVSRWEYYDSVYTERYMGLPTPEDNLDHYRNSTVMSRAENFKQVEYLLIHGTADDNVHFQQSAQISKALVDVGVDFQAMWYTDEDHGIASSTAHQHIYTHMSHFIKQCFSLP
In short: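 DPP-IV activity read by fluorescence at 37 °C, excitation 355 nm and emission 460 nm. Initial rate calculated over the first 15 min as increase in fluorescence intensity.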

`CN(C)C(=N)NC(=N)N` [METFORMIN] was tested, and the inhibition in vivo at 100 mg/kg (Rattus norvegicus [1]) was 20.2%, the “inhibition (INH)” value (Mus musculus) was 11.2% and the inhibition in vivo at 100 mg/kg (Rattus norvegicus [2]) was 12.9%.
For `Cc1ccc(S(=O)(=O)NC(=O)NN2CC3CCCC3C2)cc1` (stereo unspecified) [GLICLAZIDE], the “inhibition (INH)” value (Mus musculus) was 17.4%, the inhibition in vivo at 100 mg/kg (Rattus norvegicus [2]) was 44.8% and the inhibition in vivo at 100 mg/kg (Rattus norvegicus [3]) was 27.7%.
With `COc1ccc(Cl)cc1C(=O)NCCc1ccc(S(=O)(=O)NC(=O)NC2CCCCC2)cc1` [GLYBURIDE] the “inhibition (INH)” value (Mus musculus) was 13.6%, the inhibition in vivo at 100 mg/kg (Rattus norvegicus [2]) was 33.9% and the inhibition in vivo at 100 mg/kg (Rattus norvegicus [3]) was 32.8%.
Work on `COc1ccc(-c2cc(-c3ccccc3)no2)c(OCC(O)CN2CCCCC2)c1` (stereo unspecified) yielded an inhibition in vivo at 100 mg/kg (Rattus norvegicus [1]) of 16.8%, an inhibition in vivo at 100 mg/kg (Rattus norvegicus [2]) of 17% and an IC50 [4] of 3.31 µM. For the same molecule, the Activity [5] was 85.9%, the IC50 [6] was 6.8 µM and the inhibition in vivo at 100 mg/kg (Rattus norvegicus [3]) was 15.8%.
Work on `CCOC(=O)CCCOc1cc(OC)ccc1-c1cc(-c2ccccc2)no1` yielded an inhibition in vivo at 100 mg/kg (Rattus norvegicus [2]) of 4.6%, an IC50 [4] of 26.7 µM and an inhibition [5] of 20.1%. For the same molecule, the IC50 [6] was 26.7 µM.
`CCOC(=O)COc1cc(OC)ccc1-c1cc(-c2ccccc2)no1` showed an inhibition in vivo at 100 mg/kg (Rattus norvegicus [2]) of 10.4%, an IC50 [4] of 5.35 µM and an inhibition [5] of 79.3%. It also gave an IC50 [6] of 5.25 µM.
Work on `COc1ccc(-c2cc(-c3ccccc3)no2)c(OCCCCl)c1` yielded an inhibition in vivo at 100 mg/kg (Rattus norvegicus [2]) of 9.24%, an IC50 [4] of 56.9 µM and an inhibition [5] of 9%. It also gave an IC50 [6] of 56.8 µM.
Work on `COc1ccc(-c2cc(-c3ccccc3)no2)c(OCCN2CCOCC2)c1` yielded an inhibition in vivo at 100 mg/kg (Rattus norvegicus [2]) of 2.8%, an IC50 [4] of 2.61 µM and an inhibition [5] of 82.9%. The IC50 [6] was 2.5 µM.
Work on `COc1ccc(-c2cc(-c3ccccc3)no2)c(OCCCN(C)C)c1` yielded an inhibition in vivo at 100 mg/kg (Rattus norvegicus [2]) of 11.8%, an IC50 [4] of 25.3 µM and an inhibition [5] of 22.3%. The IC50 [6] was 25.3 µM.
`COc1ccc(-c2cc(-c3ccccc3)no2)c(OCCN(C(C)C)C(C)C)c1` was tested, and the inhibition [7] was “inactive”, the inhibition in vivo at 100 mg/kg (Rattus norvegicus [1]) was 9.7% and the inhibition in vivo at 100 mg/kg (Rattus norvegicus [2]) was 21.7%. The IC50 [4] was 5.44 µM, the inhibition [5] was 89.4% and the IC50 [6] was 5.5 µM. It also gave an inhibition in vivo at 100 mg/kg (Rattus norvegicus [3]) of 11.4%.
Molecule `COc1ccc(-c2cc(-c3ccccc3)no2)c(O)c1` has an inhibition in vivo at 100 mg/kg (Rattus norvegicus [2]) of 9.8%, an IC50 [4] of 27.6 µM and an inhibition [5] of 21.8%. For the same molecule, the IC50 [6] was 27.5 µM.
